Measurements: ChEMBL document CHEMBL3739314, “Discovery of Nanomolar Dengue and West Nile Virus Protease Inhibitors Containing a 4-Benzyloxyphenylglycine Residue” (J Med Chem, 2015)
Activity calls are given as the source filed them. The rule behind the calls is not given here.

Assays:
[1] = Cytotoxicity against human HuH7 cells infected with West Nile virus assessed as cell viability after 48 hrs by Cell-Titer-Glo luminescent viability assay; format: cell-based, Huh-7
How it was run: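 Huh-7 cells (10^4/well, DMEM + 10% FBS, overnight) were infected with WT WNV (MOI 0.1) alongside compound, each concentration in triplicate. After 48 h at 37 °C, fresh DMEM was added and viability was measured by CellTiter-Glo luminescence. CC50 was determined.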

[2] = Permeability of compound assessed as compound mass retention after 5 hrs by PAMPA; format: ADME
How it was run: (§1)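 Precoated PAMPA plates were equilibrated 1 h at room temperature. Donor wells received 200 μM compound in PBS, in triplicate, and acceptor wells received PBS. After 5 h at room temperature, donor and acceptor concentrations were quantified by RP-HPLC UV at 254 nm against six-point calibration curves (10–200 μM). Pe and mass retention were calculated by literature formulas.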

[3] = Inhibition of Dengue virus serotype-2 NS2B-NS3 protease using 2-Abz-Nle-Lys-Arg-Arg-Ser-(3-NO2)-Tyr-NH2 as substrate preincubated with protein for 15 mins followed by substrate addition measured for 15 mins by FRET assay; design: species or system dengue virus type 2
How it was run: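 DENV-2 NS2B-NS3 linked construct at 30 nM (15 nM in some cases), same pH 9 Tris buffer, 15 min preincubation and FRET read-out. Eight inhibitor concentrations spanned 0–1, 0–2, 0–6 or 0–50 μM, with substrate at 50 μM. IC50 was fitted from triplicates.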

dengue virus type 2 [4] = experiment: Inhibition of Dengue virus serotype-2 NS2B-NS3 protease at 0 to 48 uM incubated for 1 hr by tryptophan quenching assay
[5] = Half life in Sprague-Dawley rat liver microsomes incubated for 30 mins by UV-HPLC method; format: ADME
How it was run: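 Pooled male rat liver microsomes (0.2 mg/mL protein) with NADPH (10 mM) in DPBS were preincubated 15 min at 37 °C. Compound (100 μM) was added and incubated at 37 °C; aliquots were taken at 0, 2, 5, 10, 20 and 30 min. Samples were quenched with equal-volume acetonitrile, chilled and centrifuged, and parent remaining was quantified by RP-HPLC UV against reference peak areas. Testosterone served as positive control.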

West Nile virus [6] = experiment: Antiviral activity against West Nile virus infected in human HuH7 cells after 3 days by virus yield reduction assay; format: functional, organism-based; details: Huh-7, 72 h
[7] = Retention time of compound by RP-HPLC analysis; format: physicochemical
Trypsin (Homo sapiens) = Trypsin (Homo sapiens) (UniProt P07477+P07478+P35030); experiment: Inhibition of trypsin (unknown origin) using Boc-Val-Pro-Arg-AMC as substrate at 25 uM preincubated with protein for 15 mins followed by substrate addition by continuous fluorimetric assay relative to control
[8] = Permeability of compound after 5 hrs by PAMPA; format: ADME; details: read-out: permeability; how it was run: as §1
[9] = Selectivity index, ratio of CC50 for African green monkey Vero cells to EC50 for Dengue virus serotype-2 infected in African green monkey Vero cells; format: toxicity, cell-based; details: read-out: Ratio CC50/EC50
dengue virus type 2 [10] = experiment: Antiviral activity against Dengue virus serotype-2 infected in African green monkey Vero cells after 7 days by virus yield reduction assay; format: functional, organism-based
[11] = molecular target: Prothrombin (Homo sapiens) (UniProt P00734); experiment: Inhibition of thrombin (unknown origin) using Boc-Val-Pro-Arg-AMC as substrate at 25 uM preincubated with protein for 15 mins followed by substrate addition measured for 10 mins by continuous fluorimetric assay relative to control
[12] = Cytotoxicity against human HuH7 cells infected with Dengue virus serotype-2 assessed as cell viability after 48 hrs by Cell-Titer-Glo luminescent viability assay; format: cell-based, Huh-7
How it was run: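 Huh-7 cells (10^4/well) were seeded in DMEM + 10% FBS overnight, then infected with WT DENV-2 (MOI 1) in the presence of compound, triplicate per concentration. After 48 h at 37 °C, medium was replaced with fresh DMEM and viability was read by CellTiter-Glo luminescence. CC50 was determined.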

West Nile virus [13] = experiment: Inhibition of West Nile virus NS2B-NS3 protease using 2-Abz-Gly-Leu-Lys-Arg-Gly-Gly-[…]-Tyr-NH2 as substrate at 50 uM preincubated with protein for 15 mins followed by substrate addition measured for 15 mins by FRET assay
How it was run: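 Linked WNV NS2B-NS3 protease (150 nM) was preincubated 15 min with inhibitor (50 μM final) in 50 mM Tris-HCl pH 9, 10% ethylene glycol, 0.0016% Brij 58. […] Percent inhibition was taken from the slope relative to the no-inhibitor control, in triplicate.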

West Nile virus [14] = experiment: Potency index, ratio of EC50 for relative to Bz-Lys-Arg-Phg-NH2 to EC50 for test compound for antiviral activity against West Nile virus infected in human HuH7 cells after 3 days by virus yield reduction assay; format: functional, Huh-7
How it was run: (§2)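 Huh-7 cells (10^4/well) in DMEM + 10% FBS, overnight at 37 °C, then infected with WNV (MOI 0.1) plus compound, triplicate, 48 h. Pooled supernatant plaque-titrated on Vero E6 (10^-2 to 10^-7, 3 days, crystal violet), giving EC50 by nonlinear fit. Viability of the same infected cells by CellTiter-Glo luminescence gave CC50. Reference inhibitor also assayed.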

[15] = Inhibition of West Nile virus NS2B-NS3 protease using 2-Abz-Gly-Leu-Lys-Arg-Gly-Gly-[…]-Tyr-NH2 as substrate preincubated with protein for 15 mins followed by substrate addition measured for 15 mins by FRET assay
How it was run: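 WNV NS2B-NS3 linked construct at 75 nM (40 nM in one case) in pH 9 Tris buffer, preincubated 15 min with eight inhibitor concentrations (ranges 0–1 up to 0–50 μM). Substrate was 50 μM, with FRET readout over 15 min. IC50 was fitted from triplicates.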

[16] = Selectivity index, ratio of CC50 for human HuH7 cells to EC50 for West Nile virus infected in human HuH7 cells; format: toxicity, cell-based, Huh-7; details: read-out: Ratio CC50/EC50; how it was run: as §2
West Nile virus [17] = experiment: Inhibition of West Nile virus NS2B-NS3 protease at 0 to 48 uM incubated for 1 hr by tryptophan quenching assay
dengue virus type 2 [18] = experiment: Potency index, ratio of EC50 for relative to Bz-Lys-Arg-Phg-NH2 to EC50 for test compound for antiviral activity against Dengue virus serotype-2 infected in African green monkey Vero cells after 7 days by virus yield reduction assay; format: functional
How it was run: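 Huh-7 cells (10^4/well) in DMEM + 10% FBS, held overnight at 37 °C, then infected with DENV-2 (MOI 1) with nontoxic compound concentrations. Each concentration in triplicate, 48 h at 37 °C, then supernatants pooled. Titres by plaque assay on Vero E6 (10^-1 to 10^-6 dilutions, 1 h adsorption, 7 days, formaldehyde fix, crystal violet, plaque count). EC50 from nonlinear dose-response fit; reference inhibitor also assayed.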

COc1cccc(COc2ccc([C@@H](NC(=O)[C@H](CCCCN)NC(=O)[C@H](CCCNC(=N)N)NC(=O)c3ccc(-c4cccs4)s3)C(N)=O)cc2)c1
CC50 at 48 h [1]: > 100 µM
permeability [2]: 1.15%
IC50 [3]: 0.176 µM
inhibition (dengue virus type 2 [4]): Active
half-life [5]: 2.92 h
EC50 (West Nile virus [6]): 15.6 µM
Retention_time [7]: 3.28 min
inhibition (Trypsin (Homo sapiens)): inactive
Papp at 5 h [8]: 0.65 ×10⁻⁶ cm/s
selectivity ratio [9]: > 25
EC50 (dengue virus type 2 [10]): 3.42 µM
inhibition [11]: inactive
CC50 at 48 h [12]: > 100 µM
inhibition (West Nile virus [13]): 100%
Ratio EC50 (West Nile virus [14]): 7
IC50 [15]: 0.557 µM
selectivity ratio [16]: > 7
inhibition (West Nile virus [17]): Active
Ratio EC50 (dengue virus type 2 [18]): 25
